# Test results from the M2OR odorant receptor database.
# Biological target: T1, OR10J5 (Homo sapiens) (UniProt Q8NHC4)
# T1 sequence (whole entry): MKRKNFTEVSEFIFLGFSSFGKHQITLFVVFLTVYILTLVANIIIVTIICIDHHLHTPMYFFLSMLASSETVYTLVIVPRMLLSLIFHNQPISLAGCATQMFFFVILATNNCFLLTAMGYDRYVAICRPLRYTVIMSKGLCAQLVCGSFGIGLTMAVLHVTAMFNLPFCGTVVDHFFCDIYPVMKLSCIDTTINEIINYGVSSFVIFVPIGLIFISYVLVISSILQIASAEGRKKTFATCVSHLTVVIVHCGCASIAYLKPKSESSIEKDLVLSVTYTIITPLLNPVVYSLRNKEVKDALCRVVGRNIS
# Settings: stereoisomer not certain
# In short: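 Whether a receptor–molecule pair is responsive (active) rests on the original authors' judgment that its measured signal was statistically different from baseline. Pairs without that judgment are non-responsive (inactive). Sources used varied assay methods, commonly transient luciferase assays in mammalian cell lines.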
# 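Also: active if original authors judged signal statistically different from baseline.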
row,SMILES,odorant receptor agonist call
1,CCCCOC(=O)C(C)OC(=O)CCC (stereo not given),inactive
2,CCOC(=O)C(C)C,inactive
3,CC(C)=CCCC(C)CCO (stereo not given),inactive
4,CCCCCC(=O)CC,inactive
5,CCC(=O)O,inactive
6,CCCC(=O)C(C)=O,inactive
7,C=CCOC(=O)CCCCCC,inactive
8,CCCCCCCC(C)=O,inactive
9,CC(C)=CCCC(C)=CCO,inactive
10,CCCCCC1=C(C)CCC1=O,inactive
11,CCCCCCCCCS,inactive
12,CCCCCCCCCO,inactive
13,CCC(C(=O)O)c1ccccc1 (stereo not given),inactive
14,CCCCCCCCO,inactive
15,CCCCCCCCS,inactive
16,CCCCCCO,inactive
17,C=C(C)C1CCC(C)C(=O)C1 (stereo not given),inactive
18,CC(=O)OCc1ccccc1,inactive
19,CCCCCCC(C)=O,inactive
20,CCCCCCCC(=O)[O-].[H+],inactive
21,CCCCCCC(=O)[O-].[H+],inactive
22,CCCC(C)=O,inactive
23,CCCCCOC(=O)CCCCC,inactive
24,CCCCC(=O)CC,inactive
25,CC(=O)Oc1ccccc1,inactive
26,O=C1Cc2ccccc2O1,inactive
27,CCCCCCOC(C)=O,inactive
28,CCCCC(C)=O,inactive
29,O=C(c1ccccc1)c1ccccc1,inactive
30,O=C1CCOc2ccccc21,inactive
